Source: ChEMBL document CHEMBL3102784, “Salicylanilide diethyl phosphates: synthesis, antimicrobial activity and cytotoxicity” (Bioorg Med Chem, 2014)
In brackets after ≈: the same amount, converted by molar mass. Activity calls are given as the source filed them. No cut-off for these calls is given here.

Assays:
Mycobacterium avium [1] = experiment: Antimycobacterial activity against isoniazid, rifampicin, ethambutol and ofloxacin-resistant Mycobacterium avium My 330/88 after 21 days; format: functional; conditions: My 330/88, 504 h
Method in brief: (§1)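 Micromethod MIC in Šula's semisynthetic medium at 37 °C. Compounds added in DMSO at 1000 down to 0.032 µmol/L. Isoniazid standard in sterile water at 0.5–250 µmol/L. Inocula: H37Rv 10^3, M. avium 10^5, M. kansasii 10^4. Read at 14 and 21 d, plus 7 d for M. kansasii.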

Mycobacterium avium [2] = experiment: Antimycobacterial activity against isoniazid, rifampicin, ethambutol and ofloxacin-resistant Mycobacterium avium My 330/88 after 14 days; format: functional; conditions: My 330/88, 336 h; method in brief: as §1
[3] = test system: Mycobacterium tuberculosis; experiment: Antimycobacterial activity against Mycobacterium tuberculosis H37Rv My 331/88 after 21 days; format: functional; conditions: H37Rv My 331/88, 504 h; method in brief: as §1
[4] = test system: Mycobacterium tuberculosis; experiment: Antimycobacterial activity against Mycobacterium tuberculosis H37Rv My 331/88 after 14 days; format: functional; conditions: H37Rv My 331/88, 336 h; method in brief: as §1
[5] = test system: Trichophyton mentagrophytes; experiment: Antifungal activity against Trichophyton mentagrophytes 445 after 120 hrs by broth microdilution method; format: functional; conditions: Trichophyton mentagrophytes, 445, 120 h
Method in brief: (§2)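 Filamentous dermatophyte tested by broth microdilution in RPMI 1640 with glutamine, fluconazole as reference. Value expressed as IC50 relative to growth control. Read at 72 and 120 h.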

[6] = test system: Trichophyton mentagrophytes; experiment: Antifungal activity against Trichophyton mentagrophytes 445 after 72 hrs by broth microdilution method; format: functional; conditions: Trichophyton mentagrophytes, 445, 72 h; method in brief: as §2
Lichtheimia corymbifera [7] = experiment: Antifungal activity against Absidia corymbifera 272 after 48 hrs by broth microdilution method; format: functional; conditions: Lichtheimia corymbifera, 272, 48 h
Method in brief: (§3)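 Broth microdilution in RPMI 1640 with glutamine, fluconazole as reference. For yeasts, MIC is ≥80% growth reduction (IC80) versus control. For filamentous fungi, the value is expressed as IC50. Readings at 24 and 48 h.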

Lichtheimia corymbifera [8] = experiment: Antifungal activity against Absidia corymbifera 272 after 24 hrs by broth microdilution method; format: functional; conditions: Lichtheimia corymbifera, 272, 24 h; method in brief: as §3
Aspergillus fumigatus [9] = experiment: Antifungal activity against Aspergillus fumigatus 231 after 48 hrs by broth microdilution method; format: functional; conditions: Aspergillus fumigatus, 231, 48 h; method in brief: as §3
Aspergillus fumigatus [10] = experiment: Antifungal activity against Aspergillus fumigatus 231 after 24 hrs by broth microdilution method; format: functional; conditions: Aspergillus fumigatus, 231, 24 h; method in brief: as §3
Trichosporon asahii [11] = experiment: Antifungal activity against Trichosporon asahii 1188 after 48 hrs by broth microdilution method; format: functional; conditions: Trichosporon asahii, 1188, 48 h; method in brief: as §3
Trichosporon asahii [12] = experiment: Antifungal activity against Trichosporon asahii 1188 after 24 hrs by broth microdilution method; format: functional; conditions: Trichosporon asahii, 1188, 24 h; method in brief: as §3
Pichia kudriavzevii [13] = experiment: Antifungal activity against Candida krusei E28 after 48 hrs by broth microdilution method; format: functional; conditions: E28, 48 h; method in brief: as §3
Pichia kudriavzevii [14] = experiment: Antifungal activity against Candida krusei E28 after 24 hrs by broth microdilution method; format: functional; conditions: E28, 24 h; method in brief: as §3
Candida albicans [15] = experiment: Antifungal activity against Candida albicans ATCC 44859 after 48 hrs by broth microdilution method; format: functional; conditions: ATCC 44859, 48 h; method in brief: as §3
Candida albicans [16] = experiment: Antifungal activity against Candida albicans ATCC 44859 after 24 hrs by broth microdilution method; format: functional; conditions: ATCC 44859, 24 h; method in brief: as §3
Nakaseomyces glabratus = experiment: Antifungal activity against Candida glabrata 20/I at 500 micromol/L after 24 to 48 hrs by broth microdilution method; format: functional, organism-based; method in brief: as §3
Candida tropicalis = experiment: Antifungal activity against Candida tropicalis 156 at 500 micromol/L after 24 to 48 hrs by broth microdilution method; format: functional, organism-based; method in brief: as §3
Pseudomonas aeruginosa = experiment: Antibacterial activity against Pseudomonas aeruginosa CCM 1961 at 500 micromol/L after 24 to 48 hrs by broth microdilution method; format: functional, organism-based
Method in brief: (§4)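 Broth microdilution in Mueller–Hinton broth, compounds dissolved in DMSO, tested over a dilution series from 500 downward. MIC taken as ≥95% growth reduction (IC95) versus drug-free control. Benzylpenicillin comparator. Readings at 24 and 48 h.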

Klebsiella pneumoniae [17] = experiment: Antibacterial activity against ESBL-positive Klebsiella pneumoniae J 14368/08 at 500 micromol/L after 24 to 48 hrs by broth microdilution method; format: functional, organism-based; method in brief: as §4
Klebsiella pneumoniae [18] = experiment: Antibacterial activity against Klebsiella pneumoniae D 11750/08 at 500 micromol/L after 24 to 48 hrs by broth microdilution method; format: functional, organism-based; method in brief: as §4
Escherichia coli = experiment: Antibacterial activity against Escherichia coli CCM 4517 at 500 micromol/L after 24 to 48 hrs by broth microdilution method; format: functional, organism-based; method in brief: as §4
Enterococcus sp. = experiment: Antibacterial activity against Enterococcus sp. J 14365/08 at 500 micromol/L after 24 to 48 hrs by broth microdilution method; format: functional, organism-based; method in brief: as §4
[19] = test system: Staphylococcus epidermidis; experiment: Antibacterial activity against Staphylococcus epidermidis H 6966/08 after 48 hrs by broth microdilution method; format: functional; conditions: H 6966/08, 48 h; method in brief: as §4
[20] = test system: Staphylococcus epidermidis; experiment: Antibacterial activity against Staphylococcus epidermidis H 6966/08 after 24 hrs by broth microdilution method; format: functional; conditions: H 6966/08, 24 h; method in brief: as §4
Staphylococcus aureus [21] = experiment: Antibacterial activity against methicillin-resistant Staphylococcus aureus H 5996/08 after 48 hrs by broth microdilution method; format: functional; conditions: H 5996/08, 48 h; method in brief: as §4
Staphylococcus aureus [22] = experiment: Antibacterial activity against methicillin-resistant Staphylococcus aureus H 5996/08 after 24 hrs by broth microdilution method; format: functional; conditions: H 5996/08, 24 h; method in brief: as §4
Staphylococcus aureus [23] = experiment: Antibacterial activity against Staphylococcus aureus CCM 4516/08 after 48 hrs by broth microdilution method; format: functional; conditions: CCM 4516/08, 48 h; method in brief: as §4
Staphylococcus aureus [24] = experiment: Antibacterial activity against Staphylococcus aureus CCM 4516/08 after 24 hrs by broth microdilution method; format: functional; conditions: CCM 4516/08, 24 h; method in brief: as §4
Mycobacterium kansasii [25] = experiment: Antimycobacterial activity against Mycobacterium kansasii 6509/96 after 21 days; format: functional; conditions: 6509/96, 504 h; method in brief: as §1
Mycobacterium kansasii [26] = experiment: Antimycobacterial activity against Mycobacterium kansasii 6509/96 after 14 days; format: functional; conditions: 6509/96, 336 h; method in brief: as §1
Mycobacterium kansasii [27] = experiment: Antimycobacterial activity against Mycobacterium kansasii 6509/96 after 7 days; format: functional; conditions: 6509/96, 168 h; method in brief: as §1
Mycobacterium kansasii [28] = experiment: Antimycobacterial activity against Mycobacterium kansasii My 235/80 after 21 days; format: functional; conditions: My 235/80, 504 h; method in brief: as §1
Mycobacterium kansasii [29] = experiment: Antimycobacterial activity against Mycobacterium kansasii My 235/80 after 14 days; format: functional; conditions: My 235/80, 336 h; method in brief: as §1
HepG2 = experiment: Cytotoxicity against human HepG2 cells after 24 hrs by CellTiter assay; format: cell-based; conditions: HepG2, 24 h
Method in brief: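 HepG2 cells (passage 27–33) in MEM with 10% FBS, L-glutamine and NEAA, seeded at 1×10^4 per well. Treated next day with compounds at 0.1–100 µM (or 0.1–25 µmol/L), triplicates, <1% DMSO, for 24 h at 37 °C, 5% CO2. MTS reagent added for 2 h, absorbance read at 490 nm. IC50 taken against untreated (100%) and 10% DMSO (0%) controls.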

Mycobacterium kansasii [30] = experiment: Antimycobacterial activity against Mycobacterium kansasii My 235/80 after 7 days; format: functional; conditions: My 235/80, 168 h; method in brief: as §1

Structure (SMILES)	MIC (Mycobacterium avium [1])	MIC (Mycobacterium avium [2])	MIC [3]	MIC [4]	MIC50 [5]	MIC50 [6]	MIC50 (Lichtheimia corymbifera [7])	MIC50 (Lichtheimia corymbifera [8])	MIC50 (Aspergillus fumigatus [9])	MIC50 (Aspergillus fumigatus [10])	MIC80 (Trichosporon asahii [11])	MIC80 (Trichosporon asahii [12])	MIC80 (Pichia kudriavzevii [13])	MIC80 (Pichia kudriavzevii [14])	MIC80 (Candida albicans [15])	MIC80 (Candida albicans [16])	Activity (Nakaseomyces glabratus)	Activity (Candida tropicalis)	Activity (Pseudomonas aeruginosa)	Activity (Klebsiella pneumoniae [17])	also measured
CCOP(=O)(OCC)Oc1ccc(Cl)cc1C(=O)Nc1ccc(Br)cc1	8 µM (≈ 3.7 µg/mL)	8 µM (≈ 3.7 µg/mL)	2 µM (≈ 0.925 µg/mL)	2 µM (≈ 0.925 µg/mL)	250 µM (≈ 116 µg/mL)	250 µM (≈ 116 µg/mL)	> 500 µM	> 500 µM	> 500 µM	> 500 µM	> 500 µM	> 500 µM	> 500 µM	> 500 µM	> 500 µM	> 500 µM	inactive	inactive	inactive	inactive	Activity (Klebsiella pneumoniae [18]): inactive; Activity (Escherichia coli): inactive; Activity (Enterococcus sp.): inactive; MIC95 [19]: 125 µM (≈ 57.8 µg/mL); MIC95 [20]: 125 µM (≈ 57.8 µg/mL); MIC95 (Staphylococcus aureus [21]): > 500 µM; MIC95 (Staphylococcus aureus [22]): > 500 µM; MIC95 (Staphylococcus aureus [23]): 125 µM (≈ 57.8 µg/mL); MIC95 (Staphylococcus aureus [24]): 125 µM (≈ 57.8 µg/mL); MIC (Mycobacterium kansasii [25]): 8 µM (≈ 3.7 µg/mL); MIC (Mycobacterium kansasii [26]): 8 µM (≈ 3.7 µg/mL); MIC (Mycobacterium kansasii [27]): 4 µM (≈ 1.85 µg/mL); MIC (Mycobacterium kansasii [28]): 8 µM (≈ 3.7 µg/mL); MIC (Mycobacterium kansasii [29]): 8 µM (≈ 3.7 µg/mL); IC50 (HepG2): 1.56 µM; MIC (Mycobacterium kansasii [30]): 4 µM (≈ 1.85 µg/mL)
CCOP(=O)(OCC)Oc1ccc(Cl)cc1C(=O)Nc1ccc(F)cc1	62.5 µM (≈ 25.1 µg/mL)	62.5 µM (≈ 25.1 µg/mL)	16 µM (≈ 6.43 µg/mL)	8 µM (≈ 3.21 µg/mL)	> 500 µM	> 500 µM	> 500 µM	> 500 µM	> 500 µM	> 500 µM	> 500 µM	> 500 µM	> 500 µM	> 500 µM	> 500 µM	> 500 µM	inactive	inactive	inactive	inactive	Activity (Klebsiella pneumoniae [18]): inactive; Activity (Escherichia coli): inactive; Activity (Enterococcus sp.): inactive; MIC95 [19]: > 500 µM; MIC95 [20]: > 500 µM; MIC95 (Staphylococcus aureus [21]): > 500 µM; MIC95 (Staphylococcus aureus [22]): > 500 µM; MIC95 (Staphylococcus aureus [23]): 500 µM (≈ 201 µg/mL); MIC95 (Staphylococcus aureus [24]): 250 µM (≈ 100 µg/mL); MIC (Mycobacterium kansasii [25]): 32 µM (≈ 12.9 µg/mL); MIC (Mycobacterium kansasii [26]): 32 µM (≈ 12.9 µg/mL); MIC (Mycobacterium kansasii [27]): 16 µM (≈ 6.43 µg/mL); MIC (Mycobacterium kansasii [28]): 32 µM (≈ 12.9 µg/mL); MIC (Mycobacterium kansasii [29]): 32 µM (≈ 12.9 µg/mL); IC50 (HepG2): 31.4 µM; MIC (Mycobacterium kansasii [30]): 32 µM (≈ 12.9 µg/mL)
